Test results from ChEMBL document CHEMBL2311393 (Bioorg Med Chem Lett, 2013).
Active and inactive are the calls of the source. No cut-off for these calls is given here.

Key:
SK-BR-3 = assay: Antiproliferative activity against human SKBR3 cells; type: functional, cell-based
Summary of the method: (§1)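 Growth inhibition in SKBr3 (ER-negative, Her2-overexpressing) and MCF-7 (ER-positive) breast cancer cells, run per an earlier published protocol. Values are mean ± standard deviation of at least two separate experiments, each in triplicate.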

MCF7 [1] = assay: Antiproliferative activity against human MCF7 cells; type: functional, cell-based; summary of the method: as §1
[2] = molecular target: T1, Heat shock protein HSP90 (Homo sapiens) (UniProt P07900+P08238); assay: Inhibition of Hsp90 in human MCF7 cells assessed as degradation of client protein Raf after 24 hrs by Western blot analysis; type: cell-based
Summary of the method: (§2)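 MCF-7 cells were treated with the compound across a concentration series. Cell lysates were then probed by western blot for the Hsp90 client proteins Raf and Akt, for Hsp90 itself, and for actin as a non-Hsp90-dependent control protein.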

[3] = molecular target: T1, Heat shock protein HSP90 (Homo sapiens); assay: Inhibition of Hsp90 in human MCF7 cells assessed as degradation of client protein Akt after 24 hrs by Western blot analysis; type: cell-based; summary of the method: as §2
MCF7 [4] = assay: Effect on Hsp90 protein level in human MCF7 cells at 0.1 to 2.5 uM after 24 hrs by Western blot analysis; type: functional, cell-based; summary of the method: as §2

SMILES | IC50 (SK-BR-3) [µM] | IC50 (MCF7 [1]) [µM] | inhibition [2] | inhibition [3] | Activity (MCF7 [4])
CC(=O)Oc1ccc(C(=O)Nc2cc3ccc(OCCC4CCCCN4)c(C)c3oc2=O)cc1CC=C(C)C (stereo not given) | 0.64 | 0.71 |  |  | 
CC(C)=CCc1cc(C(=O)Nc2cc3ccc(OCCCNCCO)c(C)c3oc2=O)ccc1O | 0.61 | 1.56 |  |  | 
CC(=O)Oc1ccc(C(=O)Nc2cc3ccc(OCC4CCCN(C)C4)c(C)c3oc2=O)cc1CC=C(C)C (stereo not given) | 0.74 | 1.65 |  |  | 
CC(C)=CCc1cc(C(=O)Nc2cc3ccc(OCCCN(C)C(C)C)c(C)c3oc2=O)ccc1O | 0.57 | 1.05 |  |  | 
CC(C)=CCc1cc(C(=O)Nc2cc3ccc(OCCCN(C)c4ccccc4)c(C)c3oc2=O)ccc1O | > 50 | > 50 |  |  | 
CCN(CC)CCCOc1ccc2cc(NC(=O)c3ccc(O)c(CC=C(C)C)c3)c(=O)oc2c1C | 4.9 | 6.39 |  |  | 
CC(C)=CCc1cc(C(=O)Nc2cc3ccc(OCCCNC(C)(C)C)c(C)c3oc2=O)ccc1O | 0.66 | 0.95 |  |  | 
CC(C)=CCc1cc(C(=O)Nc2cc3ccc(OCCCNCC(N)=O)c(C)c3oc2=O)ccc1O | 2.29 | 1.46 |  |  | 
CC(C)=CCc1cc(C(=O)Nc2cc3ccc(OCCCNC4CCCCC4)c(C)c3oc2=O)ccc1O | 0.66 | 1.07 |  |  | 
CC(=O)Oc1ccc(C(=O)Nc2cc3ccc(OCC4CCCNC4)c(C)c3oc2=O)cc1CC=C(C)C (stereo not given) | 0.62 | 0.82 |  |  | 
CC(C)=CCc1cc(C(=O)Nc2cc3ccc(OCCCN4CCCC4)c(C)c3oc2=O)ccc1O | 0.72 | 0.99 |  |  | 
CC(C)=CCc1cc(C(=O)Nc2cc3ccc(OCCCNCC(C)C)c(C)c3oc2=O)ccc1O | 1.03 | 1.32 |  |  | 
CC(C)=CCc1cc(C(=O)Nc2cc3ccc(OCCCN4CCNCC4)c(C)c3oc2=O)ccc1O | 0.82 | 0.93 |  |  | 
CO[C@@H]1[C@@H](O)[C@@H](O)[C@H](Oc2ccc3cc(NC(=O)c4ccc(O)c(CC=C(C)C)c4)c(=O)oc3c2C)OC1(C)C | 10 |  |  |  | 
CC(C)=CCc1cc(C(=O)Nc2cc3ccc(OCCCN(C(C)C)C(C)C)c(C)c3oc2=O)ccc1O | 1.6 | 1.31 |  |  | 
CC(C)=CCc1cc(C(=O)Nc2cc3ccc(OCC4CCCNC4)c(C)c3oc2=O)ccc1O (stereo not given) | 0.6 | 0.79 |  |  | 
CC(C)=CCc1cc(C(=O)Nc2cc3ccc(OCCCNC(C)C)c(C)c3oc2=O)ccc1O | 0.75 | 0.74 |  |  | 
CC(C)=CCc1cc(C(=O)Nc2cc3ccc(OCCCNC(C)(C)c4ccccc4)c(C)c3oc2=O)ccc1O | 0.96 | 1.07 |  |  | 
COC(=O)CNCCCOc1ccc2cc(NC(=O)c3ccc(O)c(CC=C(C)C)c3)c(=O)oc2c1C | 1.06 | 2.82 |  |  | 
CCNCCCOc1ccc2cc(NC(=O)c3ccc(O)c(CC=C(C)C)c3)c(=O)oc2c1C | 0.72 | 0.98 |  |  | 

SMILES | IC50 (SK-BR-3) [µM] | IC50 (MCF7 [1]) [µM] | inhibition [2] | inhibition [3] | Activity (MCF7 [4])
CC(C)=CCc1cc(C(=O)Nc2cc3ccc(OCCCNC45CC6CC(CC(C6)C4)C5)c(C)c3oc2=O)ccc1O | 0.31 | 0.32 | Dose-dependent effect | Dose-dependent effect | inactive
CC(C)=CCc1cc(C(=O)Nc2cc3ccc(OCC4CCCN(C)C4)c(C)c3oc2=O)ccc1O (stereo not given) | 1.3 | 2.64 |  |  | 
CC(C)=CCc1cc(C(=O)Nc2cc3ccc(OCCCNCC(=O)O)c(C)c3oc2=O)ccc1O | 7.57 | 18.1 |  |  | 
CC(C)=CCc1cc(C(=O)Nc2cc3ccc(OCCCN(C)Cc4ccccc4)c(C)c3oc2=O)ccc1O | 10.7 | 11.5 |  |  | 
CC(C)=CCc1cc(C(=O)Nc2cc3ccc(OCCCN4CCOCC4)c(C)c3oc2=O)ccc1O | > 50 | > 50 |  |  | 
CC(C)=CCc1cc(C(=O)Nc2cc3ccc(OCCCN(C)C(C)(C)C)c(C)c3oc2=O)ccc1O | 0.88 | 1.14 |  |  | 
CC(C)=CCc1cc(C(=O)Nc2cc3ccc(OCC4CCN(C)C4)c(C)c3oc2=O)ccc1O (stereo not given) | 0.92 | 1.55 |  |  | 
CC(C)=CCc1cc(C(=O)Nc2cc3ccc(OCCCNc4ccccc4)c(C)c3oc2=O)ccc1O | > 50 | > 50 |  |  | 
CC(C)=CCc1cc(C(=O)Nc2cc3ccc(OCCCN[C@@H]4C[C@H]5CC[C@@H]4C5)c(C)c3oc2=O)ccc1O | 0.77 | 1.03 |  |  | 
CCCN(CCC)CCCOc1ccc2cc(NC(=O)c3ccc(O)c(CC=C(C)C)c3)c(=O)oc2c1C | > 50 | > 50 |  |  | 
CC(C)=CCc1cc(C(=O)Nc2cc3ccc(OCCCNCc4ccccc4)c(C)c3oc2=O)ccc1O | 0.47 | 0.91 |  |  | 
CC(C)=CCc1cc(C(=O)Nc2cc3ccc(OCCCN[C@H](C)c4ccccc4)c(C)c3oc2=O)ccc1O | 1 | 1.45 |  |  | 
CCCNCCCOc1ccc2cc(NC(=O)c3ccc(O)c(CC=C(C)C)c3)c(=O)oc2c1C | 0.99 | 0.98 |  |  | 
CC(=O)Oc1ccc(C(=O)Nc2cc3ccc(OCC4CCN(C)C4)c(C)c3oc2=O)cc1CC=C(C)C (stereo not given) | 0.88 | 1.88 |  |  | 
CC(C)=CCc1cc(C(=O)Nc2cc3ccc(OCCC4CCCCN4)c(C)c3oc2=O)ccc1O (stereo not given) | 0.64 | 0.71 |  |  | 
CC(C)=CCc1cc(C(=O)Nc2cc3ccc(OCCCN4CCCCC4)c(C)c3oc2=O)ccc1O | > 50 | > 50 |  |  | 
CC(C)=CCc1cc(C(=O)Nc2cc3ccc(OCCCN4CCN(C)CC4)c(C)c3oc2=O)ccc1O | 1.01 | 1.2 |  |  | 
CCN(C)CCCOc1ccc2cc(NC(=O)c3ccc(O)c(CC=C(C)C)c3)c(=O)oc2c1C | 0.73 | 2.19 |  |  | 
CC(C)=CCc1cc(C(=O)Nc2cc3ccc(OCCCN(C)C4CCCCC4)c(C)c3oc2=O)ccc1O | 0.97 | 1.08 |  |  | 
